In brackets after ≈: the same amount, converted by molar mass.
Tests used:
[1] = biological target: T1, MAO-B (Rattus norvegicus, UniProt P19643); assay: Inhibition of MAO-B in rat forebrain using [14C]PEA as substrate at 30 uM incubated for 20 mins prior to substrate addition measured after 10 mins by liquid scintillation counting analysis relative to control; format: tissue-based; settings: probe [14C]PEA
T1 sequence (P19643 whole entry): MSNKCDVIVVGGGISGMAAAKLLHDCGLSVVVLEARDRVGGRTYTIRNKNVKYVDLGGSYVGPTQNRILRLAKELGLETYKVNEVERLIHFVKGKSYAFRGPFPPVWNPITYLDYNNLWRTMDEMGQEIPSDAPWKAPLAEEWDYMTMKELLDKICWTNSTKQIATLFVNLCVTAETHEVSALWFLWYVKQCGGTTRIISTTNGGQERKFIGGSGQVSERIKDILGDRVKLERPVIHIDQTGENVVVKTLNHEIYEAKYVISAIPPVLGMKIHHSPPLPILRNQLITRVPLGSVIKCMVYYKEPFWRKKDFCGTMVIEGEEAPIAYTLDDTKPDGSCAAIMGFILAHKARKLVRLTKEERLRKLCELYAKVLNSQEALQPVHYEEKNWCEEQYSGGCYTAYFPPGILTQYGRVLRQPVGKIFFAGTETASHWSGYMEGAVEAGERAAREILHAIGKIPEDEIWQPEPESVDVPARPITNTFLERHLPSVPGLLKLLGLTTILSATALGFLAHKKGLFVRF

[2] = biological target: T2, MAO-A (Rattus norvegicus, UniProt P21396); assay: Inhibition of MAO-A in rat forebrain using [14C]5-HT as substrate at 30 uM incubated for 20 mins prior to substrate addition measured after 5 mins by liquid scintillation counting analysis relative to control; format: tissue-based; settings: probe [14C]5-HT
T2 sequence (P21396 whole entry): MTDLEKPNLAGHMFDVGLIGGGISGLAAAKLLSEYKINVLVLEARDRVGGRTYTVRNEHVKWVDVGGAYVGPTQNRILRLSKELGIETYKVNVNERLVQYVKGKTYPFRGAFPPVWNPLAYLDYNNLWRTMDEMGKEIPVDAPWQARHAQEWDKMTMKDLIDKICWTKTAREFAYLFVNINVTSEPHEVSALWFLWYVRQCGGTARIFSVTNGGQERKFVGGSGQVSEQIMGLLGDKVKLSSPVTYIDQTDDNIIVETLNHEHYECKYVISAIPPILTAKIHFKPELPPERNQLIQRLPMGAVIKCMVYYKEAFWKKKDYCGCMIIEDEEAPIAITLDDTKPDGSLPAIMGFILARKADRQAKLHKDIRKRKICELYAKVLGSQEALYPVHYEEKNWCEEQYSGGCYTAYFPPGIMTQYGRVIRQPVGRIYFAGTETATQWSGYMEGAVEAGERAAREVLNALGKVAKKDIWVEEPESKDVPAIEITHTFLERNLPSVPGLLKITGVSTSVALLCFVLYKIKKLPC

[3] = biological target: Cytochrome P450 2D6 (Homo sapiens, UniProt P10635); assay: Inhibition of human CYP2D6 assessed as dextromethorphan O-demethylation after 20 mins by LC/MS/MS analysis; format: ADME
Outline: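 Human liver microsomes (0.2 mg protein/mL) with 1 mM NADPH in 50 mM HEPES pH 7.4, 10 mM MgCl2, 0.1 mM EDTA. After centrifugation, supernatant metabolite measured by LC/MS/MS. Standard curve from authentic metabolite cocktail added to unincubated reaction mix.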

[4] = test system: Staphylococcus aureus; assay: Ratio of linezolid ED50 to compound ED50 for methicillin-resistant Staphylococcus aureus SR3637 infected in po dosed JCL/ICR mouse systemic infection model; format: functional
Outline: (§1)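 Five-week-old male JCL/ICR mice (20–25 g), five per group, infected intraperitoneally with 0.5 or 1.0 mL bacterial suspension (about 100 times the 50% lethal dose). Test and reference compounds given intravenously or orally 1 h after infection. Mortality followed over 7 days; ED50 with 95% confidence limits by the logit method.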

[5] = test system: Staphylococcus aureus; assay: Ratio of linezolid ED50 to compound ED50 for methicillin-resistant Staphylococcus aureus SR3637 infected in iv dosed JCL/ICR mouse systemic infection model; format: functional; outline: as §1
[6] = test system: Haemophilus influenzae; assay: Ratio of eperezolid MIC to compound MIC for Haemophilus influenzae SR27914 clinical isolate; format: functional
[7] = test system: Enterococcus faecalis; assay: Antibacterial activity against Enterococcus faecalis SR1004 clinical isolate assessed as growth inhibition by CLSI broth microdilution method; format: functional
Outline: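 MIC by CLSI broth microdilution in cation-adjusted Mueller-Hinton broth; S. pneumoniae medium supplemented with 5% lysed horse blood.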

Chain of Cytochrome P450 2D6 (P10635 whole entry): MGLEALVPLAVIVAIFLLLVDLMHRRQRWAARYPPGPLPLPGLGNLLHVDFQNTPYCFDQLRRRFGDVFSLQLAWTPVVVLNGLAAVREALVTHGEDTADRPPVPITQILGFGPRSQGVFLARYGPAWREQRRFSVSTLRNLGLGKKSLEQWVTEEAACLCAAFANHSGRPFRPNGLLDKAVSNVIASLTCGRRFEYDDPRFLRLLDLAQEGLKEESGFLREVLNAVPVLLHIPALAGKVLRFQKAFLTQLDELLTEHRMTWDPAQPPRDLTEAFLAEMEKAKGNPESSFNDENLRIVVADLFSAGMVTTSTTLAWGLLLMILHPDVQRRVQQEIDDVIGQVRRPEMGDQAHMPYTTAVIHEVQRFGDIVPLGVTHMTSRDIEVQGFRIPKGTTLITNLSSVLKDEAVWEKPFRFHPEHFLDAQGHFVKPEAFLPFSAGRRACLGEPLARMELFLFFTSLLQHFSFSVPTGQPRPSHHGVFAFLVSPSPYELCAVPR

| Structure (SMILES) | inhibition at 10 min, 30 µM [1] | inhibition at 5 min, 30 µM [2] | IC50 [3] | Ratio ED50 [4] | Ratio ED50 [5] | Ratio [6] | MIC [7] |
| --- | --- | --- | --- | --- | --- | --- | --- |
| COC(=S)NC[C@H]1CN(c2ccc(N3CCNN(C(=O)CO)CC3)c(F)c2)C(=O)O1 | 10.1% | 48.2% | > 20 µM | 2 | 3 | 4 | 0.5 µg/mL (≈ 1.13 µM) |
| COC(=S)NC[C@H]1CN(c2cc(F)c(N3CCNN(C(=O)CO)CC3)c(F)c2)C(=O)O1 | 10.6% | 12.4% | > 20 µM |  |  | 4 | 0.25 µg/mL (≈ 0.544 µM) |

— ChEMBL document CHEMBL2375276, “Antibacterial oxazolidinone analogues having a N-hydroxyacetyl-substituted seven-membered [1,2,5]triazepane or [1,2,5]oxadiazepane C-ring unit” (Eur J Med Chem, 2013)
